# From ChEMBL document CHEMBL1629526, “4-[1-(Substituted aryl/alkyl carbonyl)-benzoimidazol-2-yl]-benzenesulfonic acids: synthesis, antimicrobial activity, QSAR studies, and antiviral evaluation” (Eur J Med Chem, 2010)
# Key:
# Staphylococcus aureus = assay: Antimicrobial activity against Staphylococcus aureus after 24 hrs by tube dilution method; assay type: functional
# Bacillus subtilis = assay: Antimicrobial activity against Bacillus subtilis after 24 hrs by tube dilution method; assay type: functional
# Summary of the method: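 Serial dilutions in double-strength nutrient broth (I.P.) with ciprofloxacin as reference, tube dilution, incubated 37 °C for 24 h. MIC is the lowest concentration that inhibited growth.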
# Escherichia coli = assay: Antimicrobial activity against Escherichia coli after 24 hrs by tube dilution method; assay type: functional
# Candida albicans = assay: Antimicrobial activity against Candida albicans after 48 hrs by tube dilution method; assay type: functional
# Aspergillus niger = assay: Antimicrobial activity against Aspergillus niger after 7 days by tube dilution method; assay type: functional; details: 168 h
# [1] = Cytotoxicity against cat CRFK cells assessed as cell viability by MTS assay; assay type: cell-based, Felis catus; details: crfk
# Summary of the method: (§1)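 Uninfected cultures were run in parallel with the antiviral assays. Viability was read by colorimetric formazan MTS assay.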
# Felid alphaherpesvirus 1 = assay: Antiviral activity against Feline herpesvirus 1 infected in cat CRFK cells assessed as inhibition of virus induced cytopathicity after 2 to 4 days by MTS assay; assay type: functional, organism-based; details: Felid alphaherpesvirus 1, CRFK
# Feline coronavirus = assay: Antiviral activity against Feline coronavirus infected in cat CRFK cells assessed as inhibition of virus induced cytopathicity after 2 to 4 days by MTS assay; assay type: functional, organism-based; details: Alphacoronavirus 1, CRFK
# [2] = Cytotoxicity against human HEL cells assessed as altered cell morphology; assay type: cell-based
# Summary of the method: (§2)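 Uninfected cell cultures run alongside the antiviral assays, exposed to serial compound dilutions and incubated at 37 °C for 2–4 days. Toxicity was scored microscopically and reported as the minimum cytotoxic concentration (MCC), the lowest concentration causing a detectable change in normal cell morphology.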
# Human alphaherpesvirus 1 [3] = assay: Antiviral activity against Herpes simplex virus 1 KOS infected in HEL cells assessed as inhibition of virus induced cytopathicity after 2 to 4 days by MTS assay; assay type: functional, organism-based; details: Human alphaherpesvirus 1, KOS
# Human alphaherpesvirus 2 = assay: Antiviral activity against Herpes simplex virus 2 G infected in HEL cells assessed as inhibition of virus induced cytopathicity after 2 to 4 days by MTS assay; assay type: functional, organism-based; details: Human alphaherpesvirus 2, strain G
# Vaccinia virus = assay: Antiviral activity against Vaccinia virus infected in HEL cells assessed as inhibition of virus induced cytopathicity after 2 to 4 days by MTS assay; assay type: functional, organism-based; details: Orthopoxvirus vaccinia
# [4] = system: Vesicular stomatitis virus; assay: Antiviral activity against Vesicular stomatitis virus infected in HEL cells assessed as inhibition of virus induced cytopathicity after 2 to 4 days by MTS assay; assay type: functional, organism-based
# Human alphaherpesvirus 1 [5] = assay: Antiviral activity against thymidine kinase deficient acyclovir-resistant Herpes simplex virus 1 KOS infected in HEL cells assessed as inhibition of virus induced cytopathicity after 2 to 4 days by MTS assay; assay type: functional, organism-based; details: Human alphaherpesvirus 1, KOS
# HeLa = assay: Cytotoxicity against human HeLa cells assessed as cell viability by MTS assay; assay type: cell-based; details: hela; summary of the method: as §1
# [6] = Cytotoxicity against human HeLa cells assessed as altered cell morphology; assay type: cell-based; summary of the method: as §2
# [7] = system: Vesicular stomatitis virus; assay: Antiviral activity against Vesicular stomatitis virus infected in human HeLa cells assessed as inhibition of virus induced cytopathicity by visual scoring of CPE; assay type: functional, organism-based
# [8] = system: Vesicular stomatitis virus; assay: Antiviral activity against Vesicular stomatitis virus infected in human HeLa cells assessed as inhibition of virus induced cytopathicity after 2 to 4 days by MTS assay; assay type: functional, organism-based
# Coxsackievirus B4 [9] = assay: Antiviral activity against coxsackievirus B4 infected in human HeLa cells assessed as inhibition of virus induced cytopathicity by visual scoring of CPE; assay type: functional, organism-based; details: Enterovirus B
# Coxsackievirus B4 [10] = assay: Antiviral activity against coxsackievirus B4 infected in human HeLa cells assessed as inhibition of virus induced cytopathicity after 2 to 4 days by MTS assay; assay type: functional, organism-based; details: Enterovirus B
# [11] = system: Respiratory syncytial virus; assay: Antiviral activity against Respiratory syncytial virus infected in human HeLa cells assessed as inhibition of virus induced cytopathicity by visual scoring of CPE; assay type: functional, organism-based
# [12] = system: Respiratory syncytial virus; assay: Antiviral activity against Respiratory syncytial virus infected in human HeLa cells assessed as inhibition of virus induced cytopathicity after 2 to 4 days by MTS assay; assay type: functional, organism-based
# MDCK = assay: Cytotoxicity against MDCK cells assessed as cell viability by MTS assay; assay type: cell-based, Canis lupus familiaris; details: dog, mdck; summary of the method: as §1
# [13] = Cytotoxicity against MDCK cells assessed as altered cell morphology; assay type: cell-based, Canis lupus familiaris; details: dog; summary of the method: as §2
# Influenza A virus [14] = assay: Antiviral activity against Influenza A H1N1 virus subtype infected in MDCK cells assessed as inhibition of virus induced cytopathicity by visual scoring of CPE; assay type: functional, organism-based
# Influenza A virus [15] = assay: Antiviral activity against Influenza A H1N1 virus subtype infected in MDCK cells assessed as inhibition of virus induced cytopathicity after 2 to 4 days by MTS assay; assay type: functional, organism-based
# Influenza A virus [16] = assay: Antiviral activity against Influenza A H3N2 virus subtype infected in MDCK cells assessed as inhibition of virus induced cytopathicity by visual scoring of CPE; assay type: functional, organism-based
# Influenza A virus [17] = assay: Antiviral activity against Influenza A H3N2 virus subtype infected in MDCK cells assessed as inhibition of virus induced cytopathicity after 2 to 4 days by MTS assay; assay type: functional, organism-based
# Influenza B virus [18] = assay: Antiviral activity against Influenza B virus infected in MDCK cells assessed as inhibition of virus induced cytopathicity by visual scoring of CPE; assay type: functional, organism-based
# Influenza B virus [19] = assay: Antiviral activity against Influenza B virus infected in MDCK cells assessed as inhibition of virus induced cytopathicity after 2 to 4 days by MTS assay; assay type: functional, organism-based
# [20] = Cytotoxicity against african green monkey Vero cells assessed as altered cell morphology; assay type: cell-based; details: chlorocebus sabaeus; summary of the method: as §2
# Human respirovirus 3 = assay: Antiviral activity against parainfluenza-3 virus infected in african green monkey Vero cells assessed as inhibition of virus induced cytopathicity after 2 to 4 days by MTS assay; assay type: functional, organism-based; details: Human respirovirus 3, Vero
# [21] = system: Mammalian orthoreovirus 1; assay: Antiviral activity against Reovirus 1 virus infected in african green monkey Vero cells assessed as inhibition of virus induced cytopathicity after 2 to 4 days by MTS assay; assay type: functional, organism-based; details: Mammalian orthoreovirus 1, Vero
# Sindbis virus = assay: Antiviral activity against Sindbis virus infected in african green monkey Vero cells assessed as inhibition of virus induced cytopathicity after 2 to 4 days by MTS assay; assay type: functional, organism-based
# Coxsackievirus B4 [22] = assay: Antiviral activity against Coxsackie virus B4 infected in african green monkey Vero cells assessed as inhibition of virus induced cytopathicity after 2 to 4 days by MTS assay; assay type: functional, organism-based; details: Enterovirus B
# Punta Toro virus = assay: Antiviral activity against Punta Toro virus infected in african green monkey Vero cells assessed as inhibition of virus induced cytopathicity after 2 to 4 days by MTS assay; assay type: functional, organism-based
SMILES,MBC (Staphylococcus aureus) [µg/mL],MBC (Bacillus subtilis) [µg/mL],MBC (Escherichia coli) [µg/mL],MFC (Candida albicans) [µg/mL],MFC (Aspergillus niger) [µg/mL],CC50 [1] [µg/mL],EC50 (Felid alphaherpesvirus 1) [µg/mL],EC50 (Feline coronavirus) [µg/mL],MCC [2] [µg/mL],EC50 (Human alphaherpesvirus 1 [3]) [µg/mL],EC50 (Human alphaherpesvirus 2) [µg/mL],EC50 (Vaccinia virus) [µg/mL],EC50 [4] [µg/mL],EC50 (Human alphaherpesvirus 1 [5]) [µg/mL],CC50 (HeLa) [µg/mL],MCC [6] [µg/mL],EC50 [7] [µg/mL],EC50 [8] [µg/mL],EC50 (Coxsackievirus B4 [9]) [µg/mL],EC50 (Coxsackievirus B4 [10]) [µg/mL],further results
Nc1ccc(C(=O)n2c(-c3ccc(S(=O)(=O)O)cc3)nc3ccccc32)cc1,12.5,> 50,25,> 50,> 50,> 100,> 100,> 100,> 100,> 100,> 100,> 100,> 100,> 100,> 100,> 100,> 100,> 100,> 100,> 100,EC50 [11]: > 100 µg/mL; EC50 [12]: > 100 µg/mL; CC50 (MDCK): 46.8 µg/mL; MCC [13]: 20 µg/mL; EC50 (Influenza A virus [14]): > 4 µg/mL; EC50 (Influenza A virus [15]): > 4 µg/mL; EC50 (Influenza A virus [16]): > 4 µg/mL; EC50 (Influenza A virus [17]): > 4 µg/mL; EC50 (Influenza B virus [18]): > 4 µg/mL; EC50 (Influenza B virus [19]): > 4 µg/mL; MCC [20]: > 100 µg/mL; EC50 (Human respirovirus 3): > 100 µg/mL; EC50 [21]: > 100 µg/mL; EC50 (Sindbis virus): > 100 µg/mL; EC50 (Coxsackievirus B4 [22]): > 100 µg/mL; EC50 (Punta Toro virus): > 100 µg/mL
O=C(c1cccc(O)c1)n1c(-c2ccc(S(=O)(=O)O)cc2)nc2ccccc21,12.5,> 50,3.12,50,> 50,> 100,> 100,> 100,> 100,> 100,> 100,> 100,> 100,> 100,> 100,> 100,> 100,> 100,> 100,> 100,EC50 [11]: > 100 µg/mL; EC50 [12]: > 100 µg/mL; CC50 (MDCK): > 100 µg/mL; MCC [13]: 100 µg/mL; EC50 (Influenza A virus [14]): > 20 µg/mL; EC50 (Influenza A virus [15]): > 20 µg/mL; EC50 (Influenza A virus [16]): > 20 µg/mL; EC50 (Influenza A virus [17]): > 20 µg/mL; EC50 (Influenza B virus [18]): > 20 µg/mL; EC50 (Influenza B virus [19]): > 20 µg/mL; MCC [20]: > 100 µg/mL; EC50 (Human respirovirus 3): > 100 µg/mL; EC50 [21]: > 100 µg/mL; EC50 (Sindbis virus): > 100 µg/mL; EC50 (Coxsackievirus B4 [22]): > 100 µg/mL; EC50 (Punta Toro virus): > 100 µg/mL
